Shown are actives, neighbours in structure and some others; about 29% of the full set was active somewhere.
Ecoli tolC: blocks growth of E. coli BW25113 tolC mutant; OD615; growth inhibition, % at 10 µM (by protocol); 2.2% of 65,000 active;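 active means growth inhibition at or above a cutoff equal to the mean over every tested compound plus 3 SD, cut at about 60% in these data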;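 further: growth measured after 20 h incubation at 37 °C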
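test system = E. coli BW25113 ΔtolC::kan bacteria | medium = LB with kanamycin 50 µg/mL | signal = OD at 615 nm | schedule = 37 °C, 20 h exposure | evaluation = % inhibition of E. coli growth | compound dosing = one dose of 10 µM final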
CYP2C9 inh: human CYP2C9 inhibition; 20% of 96,000 active; AID 777; inhibition, % at 5 µM; P11712; CYP2C9 Supersomes, luciferin-H conversion, luminescence;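 active means blocking of liver enzyme CYP2C9 beyond about 50% at 5 µM, limit read from the data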
CYP2C9 activ: activators of human CYP2C9. 1.4% of 96,000 active. P11712. activation factor at 5 µM. recombinant CYP2C9, luciferin-H conversion, luminescence; active compounds read high; factor 1 = untreated enzyme, 0 = blocked. AID 1024;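 active means activation factor of 2 or more for CYP2C9 at a 5 µM dose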;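 further: 0 = sulfaphenazole-blocked wells and 1 = vehicle-only wells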
CYP2C19 act: increases human CYP2C19 enzyme activity. AID 1025. P33261. recombinant CYP2C19, luciferin-H EGE luminescence; active compounds read high; 0 = fully inhibited enzyme, 1 = untreated enzyme. activation factor at 5 µM. 96,000 tested, under 10 active;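 active means activation factor of at least 2 at 5 µM in the primary screen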;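 further: 0 = wells with 2.5 mM tranylcypromine and 1 = vehicle-only wells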
Target sequence (P33261 whole entry, looked up): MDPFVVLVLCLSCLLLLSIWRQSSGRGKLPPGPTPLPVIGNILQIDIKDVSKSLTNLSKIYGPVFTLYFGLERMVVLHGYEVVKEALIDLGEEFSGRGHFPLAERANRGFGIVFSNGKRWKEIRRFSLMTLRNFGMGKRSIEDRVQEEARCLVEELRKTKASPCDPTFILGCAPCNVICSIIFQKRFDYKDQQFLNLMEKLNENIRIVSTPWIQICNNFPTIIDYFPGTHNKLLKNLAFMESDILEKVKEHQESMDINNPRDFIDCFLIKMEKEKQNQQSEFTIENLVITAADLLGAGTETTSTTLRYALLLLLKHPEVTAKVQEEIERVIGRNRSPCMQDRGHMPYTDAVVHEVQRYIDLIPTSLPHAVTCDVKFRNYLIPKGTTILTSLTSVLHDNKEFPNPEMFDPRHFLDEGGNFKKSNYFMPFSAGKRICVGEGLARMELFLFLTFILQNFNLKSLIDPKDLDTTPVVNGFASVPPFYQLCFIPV
CYP2C19 inhib: blocks human cytochrome P450 2C19. CYP2C19 Supersomes, luciferin-H EGE luminescence, 30 min. inhibition, % at 5 µM. 21% of 96,000 active;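 active means CYP2C19 inhibition above a set limit at 5 µM in the primary screen, cut at about 50% in these data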;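 further: plate controls were negative control wells for no effect and 2.5 mM tranylcypromine positive control for full effect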
Ecoli WT expand: E. coli BW25113 growth inhibition, expanded screen | OD600 absorbance | 0.15% of 98,000 active | AID 710 | growth inhibition, % at 100 µM;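 active means growth inhibition above about 50% at one test dose, limit read from the data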;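 further: growth measured after 20 h incubation at 37 °C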
Active calls of the source: *.

Screening O=S(=O)(/N=C(\Sc1ccccc1)c1ccccc1)c1ccc(Cl)cc1 returned CYP2C9 inh 62*, CYP2C9 activ 0.4, CYP2C19 act 0.8, CYP2C19 inhib 16 and Ecoli WT expand 0.
Cc1cccc(C(=O)NNC2=C(C(=O)C(F)(F)F)CCC2)c1O was read as CYP2C9 inh 94*, CYP2C9 activ 0.1, CYP2C19 act 1.1, CYP2C19 inhib -11 and Ecoli WT expand 5.
Screening Cc1nc(CCNS(=O)(=O)c2cccs2)cs1 returned Ecoli tolC -20, CYP2C9 inh -12, CYP2C9 activ 1.1, CYP2C19 act 0.7, CYP2C19 inhib 34 and Ecoli WT expand 3.
For O=C(CN1CCCc2ccccc21)NCc1ccc2c(c1)OCO2 the results were Ecoli tolC 8, CYP2C9 inh 30, CYP2C9 activ 0.7, CYP2C19 act 0 and CYP2C19 inhib 99*.
`Cc1cc2oc(=O)cc(CN3CCCCC3)c2cc1C(C)C` gave Ecoli tolC 27, CYP2C9 inh 32, CYP2C9 activ 0.7, CYP2C19 act 0.9, CYP2C19 inhib 7 and Ecoli WT expand -1.
For Cc1ccc(NC(=O)COc2ccc(Br)cc2CO)cc1 the results were CYP2C9 inh 56*, CYP2C9 activ 0.4, CYP2C19 act 0.3, CYP2C19 inhib 74* and Ecoli WT expand 7.
`CC(NC(=O)c1cccnc1)c1ccc2c(c1)OCO2` (stereo not given) gave Ecoli tolC -10, CYP2C9 inh 13, CYP2C9 activ 0.9, CYP2C19 act 0.6, CYP2C19 inhib 41 and Ecoli WT expand 0.
COC(=O)c1ccc(Cn2nc(C(F)(F)F)cc2C)cc1 was read as CYP2C9 inh 27, CYP2C9 activ 0.7, CYP2C19 act 0.3, CYP2C19 inhib 69* and Ecoli WT expand 10.
Screening Cc1ccccc1NC(=O)CSc1nc2cc3c(cc2cc1C)CCC3 returned CYP2C9 inh 52*, CYP2C9 activ 0.5, CYP2C19 act 0.9, CYP2C19 inhib 8 and Ecoli WT expand -18.
`O=C(Nc1ccc(S(=O)(=O)N2CCCCCC2)cc1)C1CCCO1` (stereo not given) gave Ecoli tolC 6, CYP2C9 inh 38, CYP2C9 activ 0.6, CYP2C19 act 0.8, CYP2C19 inhib 16 and Ecoli WT expand -5.
Screening O=C(Nc1nc2ccc(S(=O)(=O)N3CCCCC3)cc2s1)c1cccnc1 returned CYP2C9 inh 33, CYP2C9 activ 0.7, CYP2C19 act 0.9, CYP2C19 inhib 7 and Ecoli WT expand -4.
`CCOc1cc(Br)c(C(=O)O)cc1OC` gave CYP2C9 inh -6, CYP2C9 activ 1.1, CYP2C19 act 1.1, CYP2C19 inhib -14 and Ecoli WT expand 2.
For COC(=O)COc1cccc(NC(=O)COc2ccccc2)c1 the results were Ecoli tolC 1, CYP2C9 inh 6, CYP2C9 activ 0.9, CYP2C19 act 1, CYP2C19 inhib 3 and Ecoli WT expand -1.
NC(=O)c1ccc(C2SCC(=O)N2Cc2ccccc2)cc1 (stereo not given) was read as Ecoli tolC -8, CYP2C9 inh 16, CYP2C9 activ 0.8, CYP2C19 act 0.8, CYP2C19 inhib 23 and Ecoli WT expand -3.
For CC(=O)Oc1ccc(C(=O)Nc2cc(C)ccc2NC(=O)COc2ccccc2)cc1 the results were CYP2C9 inh 58*, CYP2C9 activ 0.4, CYP2C19 act 0.9, CYP2C19 inhib 11 and Ecoli WT expand -5.
Screening Cc1ccc(NC2=NC(c3ccco3)n3c(nc(C)cc3=O)N2)c(C)c1 (stereo not given) returned Ecoli tolC 10, CYP2C9 inh 33, CYP2C9 activ 0.7, CYP2C19 act 0.8 and CYP2C19 inhib 22.
For CCc1c(C)sc(NC(=O)Cn2nc(C(F)(F)F)c3c2CCCC3)c1C#N the results were CYP2C9 inh 24, CYP2C9 activ 0.8, CYP2C19 act 0.8, CYP2C19 inhib 22 and Ecoli WT expand -4.
COc1ccccc1N(CC(=O)Nc1ccccc1C(=O)NCC(C)C)S(C)(=O)=O was read as Ecoli tolC -5, CYP2C9 inh 77*, CYP2C9 activ 0.2, CYP2C19 act 0.5, CYP2C19 inhib 47 and Ecoli WT expand 1.
Cn1c(SCc2nc3ccccc3[nH]2)nnc1-c1cnccn1 was read as Ecoli tolC -9, CYP2C9 inh 8, CYP2C9 activ 0.9, CYP2C19 act 0.7, CYP2C19 inhib 34 and Ecoli WT expand -3.
Screening CC(C)NC(=O)Cc1ccc(Br)cc1 returned CYP2C9 inh -4, CYP2C9 activ 1, CYP2C19 act 0.6, CYP2C19 inhib 42 and Ecoli WT expand 13.
Screening CCN(CCCNC(=O)CCCCn1c(=O)[nH]c2ccccc2c1=O)c1ccccc1 returned Ecoli tolC 8, CYP2C9 inh 68*, CYP2C9 activ 0.3, CYP2C19 act 0.4, CYP2C19 inhib 62* and Ecoli WT expand -7.
For Cc1ccccc1NS(=O)(=O)c1cc(C(=O)NCCSC2CCCCC2)ccc1C the results were CYP2C9 inh 63*, CYP2C9 activ 0.4, CYP2C19 act 0.6, CYP2C19 inhib 42 and Ecoli WT expand -16.
O=C(Nc1cccnc1)c1cc(-c2cccs2)on1 was read as Ecoli tolC -21, CYP2C9 inh -2, CYP2C9 activ 1, CYP2C19 act 1.1, CYP2C19 inhib -8 and Ecoli WT expand -15.
Fc1ccc(C2CC(c3ccccc3)n3ncnc3N2)cc1 (stereo not given) was read as Ecoli tolC 17, CYP2C9 inh 22, CYP2C9 activ 0.8, CYP2C19 act 0.1, CYP2C19 inhib 88* and Ecoli WT expand 5.
Screening Cc1cc(NC(=O)COC(=O)[C@H](C)NC(=O)c2ccccc2)no1 returned CYP2C9 inh 7, CYP2C9 activ 0.9, CYP2C19 act 1, CYP2C19 inhib -2 and Ecoli WT expand -4.
CC1CCC(C(C)C)C(OC(=O)CSc2n[nH]c(=O)[nH]c2=O)C1 (stereo not given) was read as Ecoli tolC 45, CYP2C9 inh -2, CYP2C9 activ 1, CYP2C19 act 1.1, CYP2C19 inhib -12 and Ecoli WT expand 0.
For CCOC(=S)NC(=O)c1sc2ccccc2c1Cl the results were CYP2C9 inh 90*, CYP2C9 activ 0.1, CYP2C19 act 1, CYP2C19 inhib 4 and Ecoli WT expand -11.
Screening CCOc1ccc(NS(=O)(=O)c2ccc(NC(C)=O)c(OC)c2)cc1 returned CYP2C9 inh 25, CYP2C9 activ 0.7, CYP2C19 act 0.5, CYP2C19 inhib 52* and Ecoli WT expand -3.
COc1ccc(C2CC(c3ccc(Cl)cc3)Nc3nc(NC(=O)c4ccco4)nn32)cc1 (stereo not given) was read as Ecoli tolC 48.

Compound activity from PubChem BioAssay.
